Reference: ChEMBL document CHEMBL5321214, “Targeting the multifaceted neurotoxicity of Alzheimer's disease by tailored functionalisation of the curcumin scaffold” (Eur J Med Chem, 2023)
Calls of active or inactive are those of the source. The calls are words filed in the database; no cut-off is given here.

Key:
[1] = Toxicity against Drosophila W1118 assessed as proportion of eclosed-flies at 30 uM measured after 72 hrs
Microglia [2] = assay: Antiinflammatory activity against Sprague-Dawley rat microglial cells assessed as inhibition of LPS-induced IL-1 beta production at 1 to 2.5 uM pretreated with compound for 1 hr followed by LPS stimulation for 24 hrs by ELISA; format: functional, cell-based; conditions: dose 1-2.5 µM, time 25.0 hrs
Outline: (§1)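 Primary cortical rat microglia in DMSO (≤0.1%) or vehicle for 1 h, then 100 ng/mL LPS for 24 h. TNF-α and IL-1β in culture medium by ELISA against standard curves (pg/mL), expressed as % of LPS-stimulated cultures. Mean ± SEM of 3 independent experiments; one-way ANOVA, Holm-Sidak test.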

SH-SY5Y [3] = assay: Antioxidant activity in human SH-SY5Y cells assessed as reduction in intracellular ROS formation at 2.5 uM incubated for 24 hrs followed by incubation with t-BuOOH for 30 mins by H2DCF-DA staining based fluorescence analysis; format: functional; conditions: time 24.5 hrs
Outline: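 SH-SY5Y (2×10^4 cells/well) exposed to 2.5 μM for 24 h, loaded with H2DCF-DA 30 min at room temperature, probe removed, then challenged with 50 μM t-BuOOH 30 min at room temperature. Fluorescence ex 485/em 535 nm, expressed as % ROS increase. Three independent experiments; one-way ANOVA with Dunnett's test.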

[4] = Toxicity against Drosophila W1118 assessed as proportion of eclosed-flies at 20 uM measured after 72 hrs
[5] = Toxicity against Drosophila W1118 assessed as minimum toxic concentration by measuring eclosion rate measured for 72 hrs
SH-SY5Y [6] = assay: Cytotoxicity against human SH-SY5Y cells assessed as decrease in cell viability at >2.5 uM incubated for 24 hrs by MTT assay; format: toxicity, cell-based
Outline: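 SH-SY5Y, 2×10^4 cells/well, grown 24 h then exposed 24 h (1.25–40 μM) at 37 °C, 5% CO2. MTT 0.5 mg/mL in HBSS for 2 h, washed, formazan dissolved in isopropanol, read at 570 nm (reference 690 nm).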

SH-SY5Y [7] = assay: Antioxidant activity in human SH-SY5Y cells assessed as increase in intracellular GSH level at 2.5 uM incubated for 24 hrs by […] fluorescence analysis; format: functional
Outline: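 SH-SY5Y (2×10^4 cells/well) grown 24 h, then exposed to 2.5 μM for 24 h at 37 °C. Fluorescent probe added 30 min at 37 °C; read at ex 355/em 460 nm. GSH (μM) from a GSH standard curve. Mean ± SEM of three experiments; one-way ANOVA with Dunnett's test.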

Microglia [8] = assay: Antiinflammatory activity against Sprague-Dawley rat microglial cells assessed as inhibition of LPS-induced IL-1 beta production at 1 uM pretreated with compound for 1 hr followed by LPS stimulation for 24 hrs by ELISA; format: functional, cell-based; conditions: time 25.0 hrs; outline: as §1
Microglia [9] = assay: Antiinflammatory activity against Sprague-Dawley rat microglial cells assessed as downregulation of NLRP3 mRNA expression at 2.5 uM pretreated with compound for 1 hr followed by LPS stimulation for 6 hrs by real-time PCR analysis; format: functional, cell-based; conditions: time 7.0 hrs
Outline: (§2)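 Primary cortical microglia (postnatal day 1 rat pups, shaken off mixed glial cultures, ~97% Iba1-positive). Compound (DMSO ≤0.1%) for 1 h, then 100 ng/mL ultra-pure E. coli LPS for 6 h. QIAzol RNA extraction, SuperScript IV reverse transcription, real-time PCR. Mean ± SEM, n = 3 in triplicate; one-way ANOVA, Holm-Sidak test.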

[10] = biological target: Amyloid-beta precursor protein (Homo sapiens) (UniProt P05067); assay: Anti-oligomeric activity against Abeta42 (unknown origin) assessed as depletion of the formation of toxic HMW Abeta42 oligomers at 2.5 uM measured after 2 to 10 days from sample solubilization by capillary electrophoresis assay; conditions: time 2-10 day
Chain of Amyloid-beta precursor protein (Homo sapiens) (P05067 whole entry): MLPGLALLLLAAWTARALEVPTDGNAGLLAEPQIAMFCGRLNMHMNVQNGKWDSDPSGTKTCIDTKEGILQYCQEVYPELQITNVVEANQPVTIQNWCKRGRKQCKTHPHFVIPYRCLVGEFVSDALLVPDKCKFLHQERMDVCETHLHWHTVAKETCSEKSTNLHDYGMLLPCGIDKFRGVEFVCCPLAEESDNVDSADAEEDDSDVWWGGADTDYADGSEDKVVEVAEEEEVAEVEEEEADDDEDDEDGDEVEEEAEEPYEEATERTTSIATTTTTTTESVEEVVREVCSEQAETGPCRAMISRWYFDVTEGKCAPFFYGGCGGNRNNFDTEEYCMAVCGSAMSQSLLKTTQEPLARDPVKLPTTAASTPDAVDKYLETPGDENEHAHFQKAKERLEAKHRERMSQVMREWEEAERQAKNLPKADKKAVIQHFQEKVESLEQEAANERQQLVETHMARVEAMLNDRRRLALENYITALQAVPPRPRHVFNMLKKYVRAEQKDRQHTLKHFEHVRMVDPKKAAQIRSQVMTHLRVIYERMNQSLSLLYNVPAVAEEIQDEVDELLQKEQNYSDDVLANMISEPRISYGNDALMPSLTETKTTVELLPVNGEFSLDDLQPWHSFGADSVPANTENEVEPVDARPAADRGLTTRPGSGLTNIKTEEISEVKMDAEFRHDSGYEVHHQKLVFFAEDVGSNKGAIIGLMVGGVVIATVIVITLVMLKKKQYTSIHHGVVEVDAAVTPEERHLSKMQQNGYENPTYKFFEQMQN
Outline: (§3)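 Aβ42 stock diluted to 221 μM in 20 mM sodium phosphate pH 7.4 containing compound (ethanol stocks 1.53 mM). Capillary electrophoresis: BGE 80 mM sodium phosphate pH 7.4, 30 mbar × 3 s hydrodynamic injection, +12 kV, 25 °C, 200 nm detection. Oligomers assigned by effective mobility; HMW oligomer peak quantified semiquantitatively as normalised area %.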

Microglia [11] = assay: Antiinflammatory activity against Sprague-Dawley rat microglial cells assessed as inhibition of LPS-induced TNF-alpha production at 2.5 uM pretreated with compound for 1 hr followed by LPS stimulation for 24 hrs by ELISA; format: functional, cell-based; conditions: time 25.0 hrs; outline: as §1
[12] = Effect on IL-1 beta release in Sprague-Dawley rat microglial cells at 2.5 uM by ELISA; format: toxicity, cell-based; conditions: microglia; outline: as §1
[13] = Effect on TNF-alpha release in Sprague-Dawley rat microglial cells at 2.5 uM by ELISA; format: toxicity, cell-based; conditions: microglia; outline: as §1
Drosophila [14] = assay: Downregulation of SOD1 transcript expression in Spastin Drosophila (Tubulin/Gal4 RNAi DSpast) neurodegenerative model at 10 uM flies raised in compound-enriched food by real-time PCR analysis; format: functional
Outline: (§4)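 Total RNA from 5 third-instar Spastin-RNAi larvae raised on standard or compound-enriched food; Tubulin-Gal4/+ as control line. One-step SYBR RT-qPCR normalised to Rp49 by the 2^−ΔΔCt method. n = 3 experiments; one-way ANOVA, Tukey's test.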

Drosophila [15] = assay: Effect on CAT transcript expression in Spastin Drosophila (Tubulin/Gal4 RNAi DSpast) neurodegenerative model at 10 uM flies raised in compound-enriched food by real-time PCR analysis; format: functional; outline: as §4
Microglia [16] = assay: Antiinflammatory activity against Sprague-Dawley rat microglial cells assessed as inhibition of LPS-induced TNF-alpha production at 1 to 2.5 uM pretreated with compound for 1 hr followed by LPS stimulation for 24 hrs by ELISA; format: functional, cell-based; conditions: dose 1-2.5 µM, time 25.0 hrs; outline: as §1
[17] = biological target: Keap1/Nrf2 (Homo sapiens) (UniProt Q16236+Q14145); assay: Activation of Keap1/Nrf2 in human SH-SY5Y cells assessed as Nrf2 nuclear translocation by measuring increase in nuclear to cytosolic Nrf2 ratio at 2.5 uM incubated for 3 hrs by western blot analysis; format: cell-based; conditions: filed as activator
Chain of Keap1/Nrf2 (Homo sapiens) (Q14145 whole entry, looked up): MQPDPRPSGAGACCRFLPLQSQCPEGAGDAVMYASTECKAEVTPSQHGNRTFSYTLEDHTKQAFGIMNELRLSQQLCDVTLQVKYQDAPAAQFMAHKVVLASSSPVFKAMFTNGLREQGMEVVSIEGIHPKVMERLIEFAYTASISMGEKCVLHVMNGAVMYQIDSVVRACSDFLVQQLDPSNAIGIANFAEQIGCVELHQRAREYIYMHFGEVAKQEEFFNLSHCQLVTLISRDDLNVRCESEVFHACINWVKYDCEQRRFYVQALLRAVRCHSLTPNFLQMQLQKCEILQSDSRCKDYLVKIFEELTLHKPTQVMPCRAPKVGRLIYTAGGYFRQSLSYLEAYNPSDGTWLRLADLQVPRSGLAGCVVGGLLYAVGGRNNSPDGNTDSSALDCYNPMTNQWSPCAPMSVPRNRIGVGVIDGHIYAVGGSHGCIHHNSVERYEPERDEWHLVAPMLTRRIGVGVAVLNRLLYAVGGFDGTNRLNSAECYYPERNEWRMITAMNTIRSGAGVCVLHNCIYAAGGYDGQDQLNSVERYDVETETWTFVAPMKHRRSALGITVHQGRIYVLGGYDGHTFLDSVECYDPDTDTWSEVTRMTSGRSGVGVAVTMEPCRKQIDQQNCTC
Chain of Keap1/Nrf2 (Homo sapiens) (Q16236 whole entry, looked up): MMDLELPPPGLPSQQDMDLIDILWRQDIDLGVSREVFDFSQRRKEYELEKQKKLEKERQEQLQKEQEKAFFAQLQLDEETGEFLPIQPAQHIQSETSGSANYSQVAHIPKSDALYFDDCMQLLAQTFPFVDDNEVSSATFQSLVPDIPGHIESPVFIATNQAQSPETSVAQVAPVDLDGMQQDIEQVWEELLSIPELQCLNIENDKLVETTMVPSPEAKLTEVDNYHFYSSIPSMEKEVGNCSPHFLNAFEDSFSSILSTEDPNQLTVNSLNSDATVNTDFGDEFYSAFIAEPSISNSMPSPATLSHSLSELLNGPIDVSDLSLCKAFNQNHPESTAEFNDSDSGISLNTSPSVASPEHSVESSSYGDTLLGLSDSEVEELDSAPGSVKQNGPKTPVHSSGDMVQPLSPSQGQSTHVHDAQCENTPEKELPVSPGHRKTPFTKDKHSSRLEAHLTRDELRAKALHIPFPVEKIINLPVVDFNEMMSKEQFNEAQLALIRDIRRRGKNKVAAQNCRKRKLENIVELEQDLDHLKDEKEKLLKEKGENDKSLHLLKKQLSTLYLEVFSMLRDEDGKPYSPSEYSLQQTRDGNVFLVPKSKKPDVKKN
Outline: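 SH-SY5Y seeded 2×10^6 cells/dish, grown 24 h, then exposed 3 h at 37 °C, 5% CO2. Nuclear and cytosolic fractions immunoblotted for Nrf2, membranes stripped and reprobed for β-actin and lamin B1 as loading references. Mean ± SEM of three independent experiments; one-way ANOVA with Dunnett's test.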

[18] = biological target: Amyloid-beta precursor protein (Homo sapiens) (UniProt P05067); assay: Anti-oligomeric activity against Abeta42 (unknown origin) assessed as depletion of the formation of toxic HMW Abeta42 oligomers at 1 uM measured at day 7 to 10 from sample solubilization by capillary electrophoresis assay; conditions: time 7-10 day; outline: as §3
Microglia [19] = assay: Antiinflammatory activity against Sprague-Dawley rat microglial cells assessed as downregulation of TNF-alpha mRNA expression at 2.5 uM pretreated with compound for 1 hr followed by LPS stimulation for 6 hrs by real-time PCR analysis; format: functional, cell-based; conditions: time 7.0 hrs; outline: as §2

CCCCn1cc(C/C(C(=O)/C=C/c2ccc(OC)cc2)=C(O)\C=C\c2ccc(OC)cc2)nn1
Activity [1]: 85.461% | Activity (Microglia [2]): Active | inhibition at 2.5 µM (SH-SY5Y [3]): 18% | Activity [4]: 88.099% | MTC [5]: 10 µM | Activity (SH-SY5Y [6]): Toxic | Activity (SH-SY5Y [7]): 40% | Activity (Microglia [8]): Active | Activity (Microglia [9]): Active | Activity [10]: Active | Activity (Microglia [11]): Active | Activity [12]: Non-Toxic | Activity [13]: Non-Toxic | inhibition (Drosophila [14]): Active | Activity (Drosophila [15]): inactive | Activity (Microglia [16]): Active | Activity [17]: Active | Activity [18]: Active | Activity (Microglia [19]): Active
